ChEMBL document CHEMBL4725428 (ACS Med Chem Lett, 2020)
Active and inactive are the calls of the source. The calls are words filed in the database; no cut-off is given here.

Assays:
[1] = target: T1, Protein cereblon/Focal adhesion kinase 1 (Homo sapiens, UniProt Q05397+Q96SW2); assay: Protac activity at CRBN/FAK in human PA1 cells assessed as induction of FAK degradation at 10 nM incubated for 8 hrs by Western blot analysis relative to control; type: cell-based; conditions: PA-1
Procedure, shortened: (§1)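 PA1 cells were treated at the indicated doses for 8 h, and FAK was quantified from immunoblots relative to untreated control. Data come from three independent experiments.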

[2] = target: T1, Protein cereblon/Focal adhesion kinase 1; assay: Protac activity at CRBN/FAK in human PA1 cells assessed as induction of FAK degradation at 1 nM incubated for 8 hrs by Western blot analysis relative to control; type: cell-based; conditions: PA-1; procedure, shortened: as §1
[3] = target: T2, Protein cereblon/Focal adhesion kinase 1 (Mus musculus) (UniProt P34152+Q8C7D2); assay: Protac activity at CRBN/FAK in mouse TM3 cells assessed as reduction in FAK autophosphorylation at tyr 397 residue at <1 nM after 8 hrs by Western blot analysis; type: cell-based; conditions: dose nM <1, time 8.0 hrs
Procedure, shortened: (§2)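 TM3 cells were treated at the indicated doses for 8 h, then immunoblotted for FAK phosphorylated at Tyr397.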

[4] = target: T1, Protein cereblon/Focal adhesion kinase 1; assay: Protac activity at CRBN/FAK in human PA1 cells assessed as FAK degradation at 1 to 100 nM after 8 hrs in presence of 10 uM pomalidomide; type: cell-based; conditions: PA-1, dose nM 1-100, time 8.0 hrs
Procedure, shortened: (§3)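 For ligand competition, PA1 cells were treated for 8 h with the degrader (1, 10 or 100 nM) alone, or with excess CRBN ligand pomalidomide (10 μM) or FAK ligand PF562271 (10 μM), alone or combined. FAK was read by immunoblot.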

[5] = target: T1, Protein cereblon/Focal adhesion kinase 1; assay: Protac activity at CRBN/FAK in human PA1 cells assessed as FAK degradation at 1 to 100 nM after 8 hrs in presence of 10 uM PF562271; type: cell-based; conditions: PA-1, dose nM 1-100, time 8.0 hrs; procedure, shortened: as §3
[6] = target: T1, Protein cereblon/Focal adhesion kinase 1; assay: Protac activity at CRBN/FAK in human PA1 cells assessed as reduction FAK degradation at 1 to 100 nM after 8 hrs in presence of 5 uM MG132; type: cell-based; conditions: PA-1, dose nM 1-100, time 8.0 hrs
Procedure, shortened: (§4)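 To test proteasome dependence, PA1 cells received the degrader (1, 10 or 100 nM) for 8 h, either alone or together with MG132 (5 μM) or carfilzomib (5 μM). Each inhibitor was also given alone. FAK was assessed by immunoblot.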

[7] = target: T1, Protein cereblon/Focal adhesion kinase 1; assay: Protac activity at CRBN/FAK in human PA1 cells assessed as reduction FAK degradation at 1 to 100 nM after 8 hrs in presence of 5 uM carfilzomib; type: cell-based; conditions: PA-1, dose nM 1-100, time 8.0 hrs; procedure, shortened: as §4
[8] = target: Protein cereblon/Focal adhesion kinase 1 (Mus musculus, UniProt P34152+Q8C7D2); assay: Protac activity at CRBN/FAK in mouse TM3 cells assessed as induction of FAK degradation after 8 hrs by Western blot analysis; type: cell-based
Procedure, shortened: (§5)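 Each cell line was exposed to graded concentrations for 8 h, and FAK protein was detected by immunoblot. DC50 is the concentration giving half-maximal FAK degradation.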

[9] = target: T1, Protein cereblon/Focal adhesion kinase 1; assay: Protac activity at CRBN/FAK in human PA1 cells assessed as induction of FAK degradation after 8 hrs by Western blot analysis; type: cell-based; conditions: pa-1; procedure, shortened: as §5
[10] = target: T1, Protein cereblon/Focal adhesion kinase 1; assay: Protac activity at CRBN/FAK in human MDA-MB-436 cells assessed as induction of FAK degradation after 8 hrs by Western blot analysis; type: cell-based; procedure, shortened: as §5
[11] = target: T1, Protein cereblon/Focal adhesion kinase 1; assay: Protac activity at CRBN/FAK in human LNCAP cells assessed as induction of FAK degradation after 8 hrs by Western blot analysis; type: cell-based; procedure, shortened: as §5
[12] = target: T1, Protein cereblon/Focal adhesion kinase 1; assay: Protac activity at CRBN/FAK in human Ramos cells assessed as induction of FAK degradation after 8 hrs by Western blot analysis; type: cell-based; procedure, shortened: as §5
[13] = target: T2, Protein cereblon/Focal adhesion kinase 1 (Mus musculus); assay: Protac activity at CRBN/FAK in mouse TM3 cells assessed as reduction in FAK autophosphorylation at tyr 397 residue at 100 nM after 1 hr by Western blot analysis relative to control; type: cell-based; design: scale not given: the % may be the effect or the level left
Procedure, shortened: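 In a time course, TM3 cells were exposed to 100 nM, and FAK and pFAK Tyr397 levels were followed by immunoblot at successive time points.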

[14] = target: T2, Protein cereblon/Focal adhesion kinase 1 (Mus musculus); assay: Protac activity at CRBN/FAK in mouse TM3 cells assessed as reduction in FAK autophosphorylation at tyr 397 residue at 1 to 3000 nM after 8 hrs by Western blot analysis; type: cell-based; conditions: dose nM 1-3000, time 8.0 hrs; procedure, shortened: as §2
TM3 = assay: Antiproliferative activity against mouse TM3 cells assessed as effect on cell proliferation after 72 hrs by MTS assay; type: functional, cell-based
PA-1 = assay: Antiproliferative activity against human PA1 cells assessed as effect on cell proliferation after 72 hrs by MTS assay; type: functional, cell-based
MDA-MB-436 = assay: Antiproliferative activity against human MDA-MB-436 cells assessed as effect on cell proliferation after 72 hrs by MTS assay; type: functional, cell-based
LNCaP = assay: Antiproliferative activity against human LNCAP cells assessed as effect on cell proliferation after 72 hrs by MTS assay; type: functional, cell-based
Ramos = assay: Antiproliferative activity against human Ramos cells assessed as effect on cell proliferation after 72 hrs by MTS assay; type: functional, cell-based

Row | Activity [1] [%] | Activity [2] [%] | Compound | also measured
1 | 94 | 46 | CN(c1ncccc1CNc1nc(Nc2ccc(NC(=O)c3cn(CCOCCOCCOCCNc4cccc5c4C(=O)N(C4CCC(=O)NC4=O)C5=O)nn3)cc2)ncc1C(F)(F)F)S(C)(=O)=O (stereo not given) | –
2 | 99 | 90 | CN(c1ncccc1CNc1nc(Nc2ccc(NC(=O)c3cn(CCOCCOCCNc4cccc5c4C(=O)N(C4CCC(=O)NC4=O)C5=O)nn3)cc2)ncc1C(F)(F)F)S(C)(=O)=O (stereo not given) | Activity [3]: Active; Activity [4]: inactive; Activity [5]: inactive; Activity [6]: inactive; Activity [7]: inactive; DC50 [8]: 0.31 nM; DC50 [9]: 0.08 nM; DC50 [10]: 0.33 nM; DC50 [11]: 0.37 nM; DC50 [12]: 0.04 nM; Activity [13]: > 50%; Activity [14]: Active; Activity (TM3): inactive; Activity (PA-1): inactive; Activity (MDA-MB-436): inactive; Activity (LNCaP): inactive; Activity (Ramos): inactive
3 | 95 | 85 | CN(c1ncccc1CNc1nc(Nc2ccc(NC(=O)c3cn(CCCCCOCCCc4cccc5c4C(=O)N(C4CCC(=O)NC4=O)C5=O)nn3)cc2)ncc1C(F)(F)F)S(C)(=O)=O (stereo not given) | –
4 | 90 | 62 | CN(c1ncccc1CNc1nc(Nc2ccc(NC(=O)c3cn(CCOCCOCC#Cc4cccc5c4C(=O)N(C4CCC(=O)NC4=O)C5=O)nn3)cc2)ncc1C(F)(F)F)S(C)(=O)=O (stereo not given) | –
5 | 92 | 40 | CN(c1ncccc1CNc1nc(Nc2ccc(NC(=O)c3cn(CCOCCNc4cccc5c4C(=O)N(C4CCC(=O)NC4=O)C5=O)nn3)cc2)ncc1C(F)(F)F)S(C)(=O)=O (stereo not given) | –
6 | 2 | 0 | CN(c1ncccc1CNc1ncc(C(F)(F)F)c(Nc2ccc(NC(=O)c3cn(CCOCCOCCNc4cccc5c4C(=O)N(C4CCC(=O)NC4=O)C5=O)nn3)cc2)n1)S(C)(=O)=O (stereo not given) | –
7 | 90 | 62 | CN(c1ncccc1CNc1nc(Nc2ccc(NC(=O)c3cn(CCOCCOCCCc4cccc5c4C(=O)N(C4CCC(=O)NC4=O)C5=O)nn3)cc2)ncc1C(F)(F)F)S(C)(=O)=O (stereo not given) | –

Further lines, the compound ahead of its results:

Row | Compound | Activity [1] [%] | Activity [2] [%] | also measured
8 | CN(c1ncccc1CNc1nc(Nc2ccc(NC(=O)c3cn(CCOCCOCCOCCOCCNc4cccc5c4C(=O)N(C4CCC(=O)NC4=O)C5=O)nn3)cc2)ncc1C(F)(F)F)S(C)(=O)=O (stereo not given) | 82 | 30 | –
9 | CN(c1ncccc1CNc1ncc(C(F)(F)F)c(Nc2ccc(NC(=O)c3cn(CCOCCNc4cccc5c4C(=O)N(C4CCC(=O)NC4=O)C5=O)nn3)cc2)n1)S(C)(=O)=O (stereo not given) | 0 | 0 | –
10 | CN(c1ncccc1CNc1nc(Nc2ccc(C(=O)NCc3cn(CCOCCOCCOCCNc4cccc5c4C(=O)N(C4CCC(=O)NC4=O)C5=O)nn3)cc2)ncc1C(F)(F)F)S(C)(=O)=O (stereo not given) | 30 | 10 | –
11 | CN(c1nccnc1CNc1nc(Nc2ccc(C(=O)NCc3cn(CCOCCOCCNc4cccc5c4C(=O)N(C4CCC(=O)NC4=O)C5=O)nn3)cc2)ncc1C(F)(F)F)S(C)(=O)=O (stereo not given) | 60 | 32 | –
12 | CN(c1ncccc1CNc1nc(Nc2ccc(C(=O)NCc3cn(CCOCCNc4cccc5c4C(=O)N(C4CCC(=O)NC4=O)C5=O)nn3)cc2)ncc1C(F)(F)F)S(C)(=O)=O (stereo not given) | 81 | 55 | –
13 | CN(c1ncccc1CNc1nc(Nc2ccc(NC(=O)c3cn(CCCCCCCC#Cc4cccc5c4C(=O)N(C4CCC(=O)NC4=O)C5=O)nn3)cc2)ncc1C(F)(F)F)S(C)(=O)=O (stereo not given) | 90 | 62 | –
14 | CN(c1nccnc1CNc1nc(Nc2ccc(C(=O)NCc3cn(CCOCCOCCOCCNc4cccc5c4C(=O)N(C4CCC(=O)NC4=O)C5=O)nn3)cc2)ncc1C(F)(F)F)S(C)(=O)=O (stereo not given) | 22 | 5 | –
15 | CN(c1nccnc1CNc1nc(Nc2ccc(NC(=O)c3cn(CCOCCOCCOCCNc4cccc5c4C(=O)N(C4CCC(=O)NC4=O)C5=O)nn3)cc2)ncc1C(F)(F)F)S(C)(=O)=O (stereo not given) | 92 | 35 | –
16 | CN(c1ncccc1CNc1nc(Nc2ccc(NC(=O)c3cn(CCCCCCCCNc4cccc5c4C(=O)N(C4CCC(=O)NC4=O)C5=O)nn3)cc2)ncc1C(F)(F)F)S(C)(=O)=O (stereo not given) | 93 | 67 | –
17 | CN(c1nccnc1CNc1nc(Nc2ccc(C(=O)NCc3cn(CCOCCNc4cccc5c4C(=O)N(C4CCC(=O)NC4=O)C5=O)nn3)cc2)ncc1C(F)(F)F)S(C)(=O)=O (stereo not given) | 71 | 37 | –
18 | CN(c1ncccc1CNc1ncc(C(F)(F)F)c(Nc2ccc(NC(=O)c3cn(CCOCCOCCOCCNc4cccc5c4C(=O)N(C4CCC(=O)NC4=O)C5=O)nn3)cc2)n1)S(C)(=O)=O (stereo not given) | 0 | 0 | –
19 | CN(c1nccnc1CNc1nc(Nc2ccc(NC(=O)c3cn(CCOCCNc4cccc5c4C(=O)N(C4CCC(=O)NC4=O)C5=O)nn3)cc2)ncc1C(F)(F)F)S(C)(=O)=O (stereo not given) | 90 | 32 | –
20 | CN(c1nccnc1CNc1nc(Nc2ccc(NC(=O)c3cn(CCOCCOCCNc4cccc5c4C(=O)N(C4CCC(=O)NC4=O)C5=O)nn3)cc2)ncc1C(F)(F)F)S(C)(=O)=O (stereo not given) | 96 | 71 | –
21 | CN(c1ncccc1CNc1nc(Nc2ccc(NC(=O)c3cn(CCCCCCCCCc4cccc5c4C(=O)N(C4CCC(=O)NC4=O)C5=O)nn3)cc2)ncc1C(F)(F)F)S(C)(=O)=O (stereo not given) | 85 | 40 | –
22 | CCN1C(=O)CCC(N2C(=O)c3cccc(NCCOCCOCCn4cc(C(=O)Nc5ccc(Nc6ncc(C(F)(F)F)c(NCc7cccnc7N(C)S(C)(=O)=O)n6)cc5)nn4)c3C2=O)C1=O (stereo not given) | 0 | 0 | –
23 | CN(c1ncccc1CNc1nc(Nc2ccc(C(=O)NCc3cn(CCOCCOCCNc4cccc5c4C(=O)N(C4CCC(=O)NC4=O)C5=O)nn3)cc2)ncc1C(F)(F)F)S(C)(=O)=O (stereo not given) | 65 | 40 | –
24 | CN(c1ncccc1CNc1nc(Nc2ccc(NC(=O)c3cn(CCCCCOCC#Cc4cccc5c4C(=O)N(C4CCC(=O)NC4=O)C5=O)nn3)cc2)ncc1C(F)(F)F)S(C)(=O)=O (stereo not given) | 90 | 62 | –
